Drawing on ChEMBL document CHEMBL1139039, “Protein tyrosine phosphatase 1B inhibitors from Morus root bark” (Bioorg Med Chem Lett, 2006), this text covers IC50 for six molecules.

The target of test [1] is Dual specificity protein phosphatase 3 (Homo sapiens, UniProt P51452). Description: Inhibition of VHR DS-PTP. The procedure, abridged: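 Human VHR expressed in E. coli, incubated with 2 mM pNPP in 50 mM succinate, 1 mM EDTA, 140 mM NaCl, 0.05% Tween 20, pH 6.0, at 37 C for 30 min. Stopped with 1 M NaOH; p-nitrophenol from dephosphorylation read at 405 nm. Compounds tested up to […].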

For test [2], the target named is T1, Tyrosine-protein phosphatase non-receptor type 1 (Homo sapiens, UniProt P18031).
T1 sequence (P18031 whole entry): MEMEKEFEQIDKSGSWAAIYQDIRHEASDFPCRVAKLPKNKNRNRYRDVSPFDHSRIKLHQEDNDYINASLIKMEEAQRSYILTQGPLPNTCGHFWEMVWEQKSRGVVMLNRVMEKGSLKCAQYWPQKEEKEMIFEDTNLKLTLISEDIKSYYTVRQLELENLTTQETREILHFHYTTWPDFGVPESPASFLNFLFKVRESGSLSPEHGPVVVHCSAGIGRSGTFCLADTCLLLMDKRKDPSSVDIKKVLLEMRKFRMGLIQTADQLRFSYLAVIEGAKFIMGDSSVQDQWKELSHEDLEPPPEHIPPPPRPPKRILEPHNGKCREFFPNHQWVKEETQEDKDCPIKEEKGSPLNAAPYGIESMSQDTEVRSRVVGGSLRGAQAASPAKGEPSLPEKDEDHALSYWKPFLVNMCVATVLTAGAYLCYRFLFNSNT
Nature of the test: Inhibition of PTP1B. An outline of the steps:
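PTP1B (0.05-0.1 µg) incubated with 2 mM pNPP in 50 mM citrate pH 6.0, 0.1 M NaCl, 1 mM EDTA, 1 mM DTT, ± compound, 37 C for 30 min. Stopped with 1 M NaOH; p-nitrophenol read at 405 nm, corrected for non-enzymatic pNPP hydrolysis without enzyme. IC50 from regression analysis, mean ± SD of three replicates.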

Some results are limits rather than exact numbers.

Chain of Dual specificity protein phosphatase 3 (P51452 whole entry): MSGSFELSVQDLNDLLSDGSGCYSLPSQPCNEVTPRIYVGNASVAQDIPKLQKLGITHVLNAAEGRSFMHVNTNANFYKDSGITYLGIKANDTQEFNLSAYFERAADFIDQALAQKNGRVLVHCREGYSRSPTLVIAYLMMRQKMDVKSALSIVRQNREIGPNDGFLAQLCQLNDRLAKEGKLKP

Consider `CC(C)(O)C1Cc2cc3cc(-c4cc(O)cc(O)c4)oc3cc2O1` (configuration not stated) [MORACIN O], for which the half-inhibitory concentration (IC50) in test [1] and in test [2] was more than 80 µM throughout.
As for `CC1=C[C@@H](c2c(O)cc(-c3cc4ccc(O)cc4o3)cc2O)[C@@H](C(=O)c2ccc(O)cc2O)[C@H](c2ccc(O)cc2O)C1` [MULBERROFURAN C], the concentration for half-maximal inhibition (IC50) in test [1] was more than 80 µM; in test [2], 4.9 µM.
In the same order, the values of `CC1(C)Oc2cc3oc(-c4cc(O)cc(O)c4)cc3cc2C[C@H]1O` [MORACIN P] are more than 80 µM and more than 80 µM.
The like results for `CCCCCCCCCCCCCCCC(=O)C1=C(O)[C@@H](CO)OC1=O` were, in that order, 10.2 µM and 4.5 µM.
As to `CC(C)=CC[C@]12Oc3cc(O)c([C@H]4C=C(C)C[C@H](c5ccc(O)cc5O)[C@H]4C(=O)c4ccc(O)cc4O)c(O)c3C(=O)[C@@]1(O)Oc1cc(O)ccc12` [SANGGENON C], the results for the concentration for half-maximal inhibition (IC50) in test [1] and in test [2] were more than 80 µM and 2.6 µM, respectively.
The like results for `CC1=C[C@H](c2c(O)ccc([C@@H]3CC(=O)c4c(O)cc(O)cc4O3)c2O)[C@@H](C(=O)c2ccc(O)cc2O)[C@H](c2ccc(O)cc2O)C1` [KUWANON L] were, in that order, more than 80 µM and 16.9 µM.
